# High-throughput results deposited in PubChem by several laboratories.
# Beta cell apopt – beta cell apoptosis inhibition. INS-1E cytokine-induced death, ATP luminescence, 48 h; percent of positive-control rescue, neutral wells zero. hit rate 0.8% among 300,000. protection from apoptosis, % (concentration not given with the values);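 active = Every replicate reaches about 75%, or at least half do and their mean reaches it too, limit read from the data; inconclusive = At least half of replicates reach the limit but their mean does not; inactive = Under half of replicates reach the limit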;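 also: 0% = cytokine-treated negative control wells and 100% = positive control rescue; higher means more ATP so stronger rescue from cytokine killing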
# SKKanGAS inh – blocks kanamycin growth of S. pyogenes SKKanGAS strain | inhibition, % at 7.5 µM | hit rate 1.3% among 300,000 | AID 1662 | BacTiter-Glo, 6 h;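 active = mean replicate score, as percent of positive control median, at least 50; inconclusive = mean below 50 but one replicate at or above 50; inactive = mean and every replicate below 50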;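 also: strain carries kanamycin resistance gene driven by streptokinase promoter and grows in 40 µg/ml kanamycin; loss of luminescence reflects streptokinase promoter inhibition or plain growth inhibition; 0% = median of DMSO wells and 100% = positive control at its reference dose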
# T cruzi repl – T. cruzi replication inhibition; T. cruzi beta-gal in NIH3T3, luminescence, 90 h; hit rate 1.4% among 300,000; inhibition, % (concentration not given with the values);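 active = mean inhibition across valid replicates above about 55%, limit read from the data; inconclusive = mean below that limit but half or more replicates reach it; inactive = mean below it, under half of replicates reach it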;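 also: signal also drops with host cell toxicity which is not excluded here; 0% = plate median of DMSO wells and 100% = zero luminescence signal; higher percent means less beta-gal luminescence so fewer parasites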
#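 Incubation – ≥90 h infection period, 3 h prior cell attachment · System – NIH/3T3 fibroblasts plus reporter T. cruzi · Doses – compound pinned at 50 nL/well, DMSO · Read-out basis – percent inhibition of parasite-derived β-gal signal · Signal – luminescent β-galactosidase signal after 60 min lysis · Also added – 5000 T. cruzi trypomastigotes/well · Medium – Low-serum DMEM with 2% FBS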
# Calb FLC – C. albicans growth modulation with fluconazole. C. albicans CaCi-2 (fluconazole-resistant clinical isolate) + fluconazole, Alamar Blue growth, 48 h. growth inhibition, % (concentration not given with the values). hit rate 0.57% among 300,000. AID 1979;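 active = growth inhibition above about 58% in most replicates, limit read from the data, passing the limit was not always enough; inconclusive = exactly half the replicates above a set limit; inactive = most replicates below a set limit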;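 also: all wells also contain fluconazole at 8 µg/ml as a sub-toxic cotreatment; 0% = median of DMSO wells and 100% = median of geldanamycin control wells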
# Mdm2 MdmX PPI – inhibitors of human Mdm2/MdmX interaction; O15151+Q00987; SaOS-2 split-luciferase Mdm2/MdmX complementation, luminescence; inhibition, % at 8 µM; hit rate 3% among 330,000;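 active = inhibition of at least 50% at 8 µM in the primary screen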
# CSC inhib – blocks cancer stem cells. cancer stem cell-like cells viability, luminescence. inhibition, % at 7.5 µM. hit rate 1.1% among 300,000. AID 2717; in the data active = inhibition above about 75%; inconclusive = no clear call, values can overlap the other calls; tested in HMLE shEcad cells
# * hit, by the source's call; ? = inconclusive; · = no result given. Most compounds without a hit are left out; they make up all but 5.7% or so of the library.
SMILES,Beta cell apopt,SKKanGAS inh,T cruzi repl,Calb FLC,Mdm2 MdmX PPI,CSC inhib
C=CC1=C(C(=O)O)N2C(=O)C(NC(=O)Cc3ccccc3)C2SC1 (configuration not stated),-9,95*,-9,5,20,-10
CCCc1nc(SCC(=O)c2ccc(F)cc2)c2ccccc2n1,-10,6,26,1,14,41
O=C(CSc1cccc[n+]1[O-])Nc1ccccc1Oc1ccccc1,7,7,82*,?,16,-2
c1ccc(Nc2nc(N3CCCCC3)nc(N3CCCCC3)n2)cc1,13,84*,38,2,23,-8
O=C(O)/C=C/c1cn(Cc2ccccc2)nc1-c1ccccc1,2,-4,-7,-5,-14,10
CC(C)CCNC(=O)C(c1cccnc1)N(Cc1ccccc1)C(=O)Cn1nnc2ccccc21 (configuration not stated),-2,2,56*,10,14,·
O=C(/C=C/c1ccc(F)cc1)c1ccccc1Br,-11,8,-20,-16,35,108*
O=C(O)c1ccc(N/N=C/c2ccc(-c3cc(Cl)ccc3Cl)o2)cc1,-8,76*,-16,7,-23,15
CCCc1nnc(NC(=O)CCC(=O)N2CCC(C)CC2)s1,-6,4,-4,8,4,-17
Nc1ncnc2c1ncn2[C@@H]1O[C@H](CO)C[C@@H]1O,·,13,61*,41,11,4
Cc1cc(Cl)n2c(nc3cc(F)c(F)cc32)c1C#N,·,1,79*,-6,·,·
O=c1c(Cl)c(NCc2ccc(F)cc2)cnn1C12CC3CC(CC(C3)C1)C2,9,-7,16,42,-11,75*
COc1ccc(CN2CCc3ccc(NC(=O)c4ccncc4)cc3C2)c(F)c1,4,50*,37,-7,33,-8
O=C(CSc1nc2c(oc3ccccc32)c(=O)n1CC1CCCO1)NCc1ccc(F)cc1 (configuration not stated),·,2,12,2,0,·
CCOc1ccc2nc(N(CCN(CC)CC)C(=O)/C=C/c3cccs3)sc2c1,17,2,20,-18,46,9
CC[n+]1ccc(/C=C2\Sc3ccccc3N2CCCS(=O)(=O)[O-])c2ccccc21,-4,-1,3,-7,5,-1
CCCCCCSc1ccc([C@@H]2[C@H]3C(=O)N(C)C(=O)[C@H]3[C@]3(C(=O)OC)CCCCN23)cc1,8,21,17,-16,-8,30
Cc1c(C(=O)OCC(=O)NC2CC2)oc2ccc(Br)cc12,·,·,·,·,29,·
Cc1ccc(S(=O)(=O)c2c(O)c3ccc(C(=O)O)cc3[nH]c2=O)cc1,-11,-4,6,6,6,3
COc1ccc(Cn2c(CO)cnc2SCC(=O)Nc2cccc(NC(C)=O)c2)cc1,6,-5,-18,26,16,3
O=C1C=CC(=O)N1CCCCCCN1C(=O)C=CC1=O,65,·,·,·,·,102*
O=C(Cn1ncc2c(=O)oc3ccccc3c21)NC1CC1,-2,0,-7,-4,-37,-12
O=c1cc(O)c2c(=O)n(-c3ccccc3)c3c(c2o1)CCCCCC3,-1,56*,-13,-1,8,-10
C(C#CCCCCCCCCC[n+]1ccccc1)#CCCCCCCCCC[n+]1ccccc1,104*,62*,8,110*,·,75*
CCc1nnc(NC(=O)CSc2nnc(C3CC3)n2C)s1,-10,15,-5,0,3,-6
SMILES,Beta cell apopt,SKKanGAS inh,T cruzi repl,Calb FLC,Mdm2 MdmX PPI,CSC inhib
O=C(CC1C(=O)Nc2ccccc2N1CC(=O)N1CCCC1)Nc1ccc(Br)cc1 (configuration not stated),-1,·,·,·,-20,·
Cc1cccc(/C=c2\s/c(=C\C(=O)C(C)(C)C)[nH]c2=O)c1,7,77*,0,3,24,44
O=C(NCc1ccc(F)cc1)C(c1ccccc1)N(CC1CCCO1)C(=O)Cn1nnc2ccccc21 (configuration not stated),-8,0,15,92*,-96,·
Cc1cc(C)c2c3c(sc2n1)C(=O)N(c1ccccc1)CC(=O)N3,·,1,3,3,-15,·
c1ccc(CCNc2ccnc3cc4ccccc4cc23)cc1,·,3,59*,65,·,·
COc1ccc(CC(=O)Nc2ncc([N+](=O)[O-])s2)cc1OC,-3,5,63*,?,10,6
CCCCCCc1cc2cc(-c3nnc(-c4ccccc4OC)o3)c(=O)oc2cc1O,·,9,1,-3,18,?
COc1ccc(NCC(=O)n2c(C)c(C)c3ccccc32)cc1OC,-1,-2,19,-19,15,4
COC(=O)c1c(C)[nH]c(O)c1C=Nc1ccc(Oc2ccccc2)cc1,14,6,-28,-6,27,12
O=C1CC(C2CCCO2)C(=O)N1c1ccc(Cl)c(Cl)c1 (configuration not stated),1,-2,-9,0,-37,-24
Nc1ccc(N=Nc2ccccc2)c(N)n1,·,2,44,·,-9,·
C/C(N)=C(/C#N)C(=O)COC(=O)c1cc(-c2ccc(Br)cc2)nc2ccccc12,1,70*,22,-7,·,49
Cc1cc(C)c(C#N)c(SCC(=O)NC(C)(C)C)n1,-5,-2,1,12,11,1
COc1ccc(C[C@H]2CN3C(=NC[C@H]3C)N2CCNC(=O)c2ccc(C)c(Br)c2)cc1,-13,-2,46,21,31,0
Cc1ccc(S(=O)(=O)N2CCCCC2)cc1NC(=O)COC(=O)C1(C)CC1(Cl)Cl (configuration not stated),·,·,·,·,17,·
Cn1ccnc1Sc1cc(Cl)ccc1[N+](=O)[O-],-8,-18,-14,6,-35,-5
CC1(C)CC2CC(C)(CN2S(=O)(=O)c2ccc(C(=O)Nc3ccc(S(=O)(=O)N4CCOCC4)cc3)cc2)C1 (configuration not stated),56,7,55*,-1,30,·
COc1ccc(/C=C/C(=O)c2ccc(O)cc2)cc1COc1ccc(F)cc1,8,14,-4,19,46,97*
COc1ccc(C2C3=C(Nc4ncnn42)c2ccccc2CC3)cc1OC (configuration not stated),0,3,-10,-1,37,16
COc1ccc(-c2cc(-c3cccs3)nc(OC)c2C#N)cc1OC,-3,30,16,4,25,40
CCc1nnc(NC(=O)c2ccc(C)o2)s1,2,4,-24,1,18,-41
Cc1ccc2[nH]c(=O)c3cc(C(=O)NC(C)C)sc3c2c1,6,0,-3,-2,14,4
COc1ccccc1CNC(=O)CN1CCN(c2ccc(C(C)=O)cc2)CC1,-1,-8,6,-6,-7,-10
COC(=O)c1cccc(NC(=S)NCc2ccc(Cl)cc2)c1,0,62*,10,-46,30,-8
